In brackets after ≈: the same amount, converted by molar mass. Activity calls are given as the source filed them. The calls are words filed in the database; no cut-off is given here.
Key:
[1] = test system: Haemophilus influenzae; test: Antimicrobial activity against Haemophilus influenzae ARC158 at 100 uM; format: functional, organism-based
Procedure, shortened: (§1)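 Nonmycobacterial panel of Candida albicans, Gram-negative and Gram-positive pathogens.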

[2] = test system: Mycolicibacterium smegmatis; test: Antimicrobial activity against Mycobacterium smegmatis ATCC 607 at 100 uM; format: functional, organism-based
[3] = Fraction unbound in human plasma at 20 uM after 18 hrs by equilibrium dialysis method; format: ADME, cell-free
[4] = Oral bioavailability in Wistar rat at 10 mg/kg; format: ADME, organism-based; details: in vivo
Procedure, shortened: (§2)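 Male Wistar rats given a single dose, 2 mg/kg intravenously or 10 mg/kg orally. Plasma concentration followed over time, n = 2 per compound. Parameters taken from the plasma curves: C0 (iv), Cmax (oral), AUC0−∞, elimination half-life, plasma clearance, Vss and oral bioavailability.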

[5] = test system: Mycobacterium tuberculosis; test: Antimycobacterial activity against Mycobacterium tuberculosis H37Rv after 5 days by standard microdilution method; format: functional; details: 120 h
[6] = test system: Haemophilus influenzae; test: Antimicrobial activity against Haemophilus influenzae ARC446 at 100 uM; format: functional, organism-based; procedure, shortened: as §1
[7] = Permeability of the compound from basolateral to apical side in human Caco2 cells; format: ADME, cell-based; details: Caco-2, read-out: permeability
[8] = Octanol-water partition coefficient, log D of the compound by shake-flask method; format: physicochemical
[9] = Cytotoxicity against human A549 cells after 72 hrs by resazurin based fluorescence assay; format: cell-based; details: read-out: MIC
Procedure, shortened: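 Cytotoxicity read as MMIC, the MIC on the A549 cell line.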

[10] = biological target: Cytochrome P450 2D6 (Homo sapiens, UniProt P10635); test: Inhibition of CYP2D6 (unknown origin); format: ADME
Chain of Cytochrome P450 2D6 (P10635 whole entry, canonical isoform): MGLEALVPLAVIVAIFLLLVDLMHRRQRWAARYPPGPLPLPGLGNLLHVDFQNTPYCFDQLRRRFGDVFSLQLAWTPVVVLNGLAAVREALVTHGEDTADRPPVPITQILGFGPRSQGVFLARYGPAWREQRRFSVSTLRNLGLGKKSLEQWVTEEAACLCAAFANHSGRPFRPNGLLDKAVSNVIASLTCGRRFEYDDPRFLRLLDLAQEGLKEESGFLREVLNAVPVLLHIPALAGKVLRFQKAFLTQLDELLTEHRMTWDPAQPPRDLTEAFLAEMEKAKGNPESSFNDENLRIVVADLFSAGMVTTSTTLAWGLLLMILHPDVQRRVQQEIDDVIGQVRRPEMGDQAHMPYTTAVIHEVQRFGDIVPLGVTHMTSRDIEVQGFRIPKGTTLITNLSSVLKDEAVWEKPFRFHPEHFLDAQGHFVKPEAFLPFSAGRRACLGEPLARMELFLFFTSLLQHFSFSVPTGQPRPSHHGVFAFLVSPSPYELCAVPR
Procedure, shortened: (§3)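 CYP inhibition IC50 measured on isoforms CYP3A4, CYP2D6, CYP2C9, CYP2C19 and CYP1A2.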

[11] = Elimination half life in Wistar rat at 2 mg/kg, iv; format: ADME, organism-based; set-up: dose 2 mg/kg, route intravenous; details: in vivo, read-out: beta t1/2 (converted); procedure, shortened: as §2
[12] = test system: Mycobacterium tuberculosis; test: Antimycobacterial activity against Mycobacterium tuberculosis H37Rv under hypoxic condition after 6 days by resazurin assay; format: functional
[13] = Intrinsic clearance in human liver microsomes at 1 uM up to 30 mins by LC-MS/MS analysis; format: ADME; details: read-out: CLH
[14] = Inhibition of Mycobacterium smegmatis recombinant DprE1 using farnesylphosphoryl-beta-D-ribofuranose as substrate assessed as conversion of amplex red to resorufin after 30 mins; set-up: species or system Mycolicibacterium smegmatis
Procedure, shortened: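 Msm DprE1 (thioredoxin-6His fusion of Msm Rv3790) at 75 nM, preincubated 30 min with 10 μM FAD. Buffer: 50 mM glycylglycine pH 8.5, 200 mM potassium glutamate, 0.002% Brij-35, 2% DMSO, 25 °C. Started with 300 μM farnesylphosphoryl-β-D-ribofuranose, 0.01 mg/mL HRP and 50 μM Amplex Red.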

[15] = Solubility of the compound in 0.1 M phosphate buffer at pH 7.4 after 24 hrs by UV and MS analysis; format: physicochemical
[16] = biological target: T1, Adenosine receptor A1 (Homo sapiens, UniProt P30542); test: Inhibition of adenosine A1 receptor (unknown origin)
T1 sequence (P30542 whole entry): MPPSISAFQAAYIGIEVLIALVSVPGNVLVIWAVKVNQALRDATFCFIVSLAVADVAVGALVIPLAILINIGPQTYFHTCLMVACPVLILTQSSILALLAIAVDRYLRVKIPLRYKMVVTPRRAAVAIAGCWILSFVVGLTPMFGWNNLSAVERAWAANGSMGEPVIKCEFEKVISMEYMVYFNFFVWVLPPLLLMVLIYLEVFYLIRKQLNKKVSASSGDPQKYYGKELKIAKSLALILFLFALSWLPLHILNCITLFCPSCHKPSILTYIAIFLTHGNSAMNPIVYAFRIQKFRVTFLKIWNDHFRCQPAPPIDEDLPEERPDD
Procedure, shortened: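 Secondary pharmacology panel of binding, enzyme and functional assays covering 24 molecular targets. Activity recorded as a defined Ki/IC50/EC50.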

[17] = biological target: T2, Cytochrome P450 1A2 (Homo sapiens, UniProt P05177); test: Inhibition of CYP1A2 (unknown origin); format: ADME; procedure, shortened: as §3
T2 sequence (P05177 whole entry): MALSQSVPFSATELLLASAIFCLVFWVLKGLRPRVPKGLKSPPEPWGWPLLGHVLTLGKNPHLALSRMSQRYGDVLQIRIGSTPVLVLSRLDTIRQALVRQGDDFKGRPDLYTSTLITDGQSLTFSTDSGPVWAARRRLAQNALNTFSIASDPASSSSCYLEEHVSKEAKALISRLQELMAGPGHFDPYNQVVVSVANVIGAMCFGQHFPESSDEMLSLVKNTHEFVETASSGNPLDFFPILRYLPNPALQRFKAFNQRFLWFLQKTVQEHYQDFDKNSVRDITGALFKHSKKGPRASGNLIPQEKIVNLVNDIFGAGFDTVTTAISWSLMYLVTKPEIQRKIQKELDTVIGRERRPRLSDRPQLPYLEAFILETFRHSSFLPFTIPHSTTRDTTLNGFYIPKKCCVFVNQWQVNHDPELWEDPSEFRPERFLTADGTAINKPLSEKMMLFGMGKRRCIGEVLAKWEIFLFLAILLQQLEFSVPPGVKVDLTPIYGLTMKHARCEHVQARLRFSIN

[18] = test system: Mycolicibacterium smegmatis; test: Antimicrobial activity against Mycobacterium smegmatis mc2155 at 100 uM; format: functional, organism-based; details: str. MC2 155
[19] = test system: Klebsiella pneumoniae; test: Antimicrobial activity against Klebsiella pneumoniae ARC1865 at 100 uM; format: functional, organism-based; procedure, shortened: as §1
[20] = test system: Escherichia coli; test: Antimicrobial activity against Escherichia coli ARC523 at 100 uM; format: functional, organism-based; procedure, shortened: as §1
[21] = Elimination half life in Wistar rat at 10 mg/kg, po; format: ADME, organism-based; set-up: dose 10 mg/kg, route oral; details: in vivo, read-out: beta t1/2 (converted); procedure, shortened: as §2
[22] = test system: Candida albicans; test: Antimicrobial activity against Candida albicans ARC527 at 100 uM; format: functional, organism-based; procedure, shortened: as §1
[23] = test system: Escherichia coli; test: Antimicrobial activity against Escherichia coli ARC524 at 100 uM; format: functional, organism-based; procedure, shortened: as §1
[24] = AUC (0 to infinity) in Wistar rat at 10 mg/kg, po; format: ADME, organism-based; set-up: time infinity, dose 10 mg/kg, route oral; details: plasma; procedure, shortened: as §2
[25] = Clearance in Wistar rat at 2 mg/kg, iv; format: ADME, organism-based; set-up: dose 2 mg/kg, route intravenous; details: in vivo; procedure, shortened: as §2
[26] = Initial plasma concentration in Wistar rat at 2 mg/kg, iv; format: ADME, organism-based; set-up: dose 2 mg/kg, route intravenous; procedure, shortened: as §2
[27] = biological target: Cytochrome P450 2C19 (Homo sapiens, UniProt P33261); test: Inhibition of CYP2C19 (unknown origin); format: ADME; procedure, shortened: as §3
Chain of Cytochrome P450 2C19 (P33261 whole entry): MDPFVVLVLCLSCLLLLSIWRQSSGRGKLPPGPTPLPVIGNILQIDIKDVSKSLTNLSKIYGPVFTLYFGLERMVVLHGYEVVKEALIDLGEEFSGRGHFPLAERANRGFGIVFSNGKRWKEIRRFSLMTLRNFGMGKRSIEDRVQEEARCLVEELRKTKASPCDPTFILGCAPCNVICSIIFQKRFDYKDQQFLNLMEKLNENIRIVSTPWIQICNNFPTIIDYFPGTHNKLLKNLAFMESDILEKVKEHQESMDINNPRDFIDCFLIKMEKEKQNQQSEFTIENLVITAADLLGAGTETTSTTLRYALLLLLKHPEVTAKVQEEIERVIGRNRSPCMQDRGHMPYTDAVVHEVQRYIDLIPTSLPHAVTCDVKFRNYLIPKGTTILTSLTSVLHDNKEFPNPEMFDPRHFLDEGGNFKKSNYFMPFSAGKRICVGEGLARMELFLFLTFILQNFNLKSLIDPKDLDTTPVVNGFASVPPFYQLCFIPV

[28] = test system: Pseudomonas aeruginosa; test: Antimicrobial activity against Pseudomonas aeruginosa ARC545 at 100 uM; format: functional, organism-based; procedure, shortened: as §1
[29] = biological target: Cytochrome P450 3A4 (Homo sapiens, UniProt P08684); test: Inhibition of CYP3A4 (unknown origin); format: ADME; procedure, shortened: as §3
Chain of Cytochrome P450 3A4 (P08684 whole entry): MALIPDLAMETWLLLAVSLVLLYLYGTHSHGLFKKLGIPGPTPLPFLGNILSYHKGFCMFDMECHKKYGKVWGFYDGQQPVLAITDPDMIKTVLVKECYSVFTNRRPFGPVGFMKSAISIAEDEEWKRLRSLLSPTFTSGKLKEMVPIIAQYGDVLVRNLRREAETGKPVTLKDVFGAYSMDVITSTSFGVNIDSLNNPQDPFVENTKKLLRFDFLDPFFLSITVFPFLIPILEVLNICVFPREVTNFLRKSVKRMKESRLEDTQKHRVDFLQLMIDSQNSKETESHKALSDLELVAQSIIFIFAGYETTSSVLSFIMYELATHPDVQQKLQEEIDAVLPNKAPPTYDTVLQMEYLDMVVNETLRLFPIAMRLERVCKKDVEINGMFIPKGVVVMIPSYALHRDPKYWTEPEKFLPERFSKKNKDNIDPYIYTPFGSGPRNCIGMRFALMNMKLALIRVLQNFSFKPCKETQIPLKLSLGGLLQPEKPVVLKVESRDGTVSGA

[30] = Permeability of the compound from apical to basolateral side in human Caco2 cells; format: ADME, cell-based; details: Caco-2, read-out: permeability
[31] = test system: Streptococcus pneumoniae; test: Antimicrobial activity against Streptococcus pneumoniae ARC548 at 100 uM; format: functional, organism-based; procedure, shortened: as §1
[32] = biological target: Voltage-gated inwardly rectifying potassium channel KCNH2 (Homo sapiens, UniProt Q12809); test: Inhibition of human ERG by medium-throughput electrophysiology
Chain of Voltage-gated inwardly rectifying potassium channel KCNH2 (Q12809 whole entry): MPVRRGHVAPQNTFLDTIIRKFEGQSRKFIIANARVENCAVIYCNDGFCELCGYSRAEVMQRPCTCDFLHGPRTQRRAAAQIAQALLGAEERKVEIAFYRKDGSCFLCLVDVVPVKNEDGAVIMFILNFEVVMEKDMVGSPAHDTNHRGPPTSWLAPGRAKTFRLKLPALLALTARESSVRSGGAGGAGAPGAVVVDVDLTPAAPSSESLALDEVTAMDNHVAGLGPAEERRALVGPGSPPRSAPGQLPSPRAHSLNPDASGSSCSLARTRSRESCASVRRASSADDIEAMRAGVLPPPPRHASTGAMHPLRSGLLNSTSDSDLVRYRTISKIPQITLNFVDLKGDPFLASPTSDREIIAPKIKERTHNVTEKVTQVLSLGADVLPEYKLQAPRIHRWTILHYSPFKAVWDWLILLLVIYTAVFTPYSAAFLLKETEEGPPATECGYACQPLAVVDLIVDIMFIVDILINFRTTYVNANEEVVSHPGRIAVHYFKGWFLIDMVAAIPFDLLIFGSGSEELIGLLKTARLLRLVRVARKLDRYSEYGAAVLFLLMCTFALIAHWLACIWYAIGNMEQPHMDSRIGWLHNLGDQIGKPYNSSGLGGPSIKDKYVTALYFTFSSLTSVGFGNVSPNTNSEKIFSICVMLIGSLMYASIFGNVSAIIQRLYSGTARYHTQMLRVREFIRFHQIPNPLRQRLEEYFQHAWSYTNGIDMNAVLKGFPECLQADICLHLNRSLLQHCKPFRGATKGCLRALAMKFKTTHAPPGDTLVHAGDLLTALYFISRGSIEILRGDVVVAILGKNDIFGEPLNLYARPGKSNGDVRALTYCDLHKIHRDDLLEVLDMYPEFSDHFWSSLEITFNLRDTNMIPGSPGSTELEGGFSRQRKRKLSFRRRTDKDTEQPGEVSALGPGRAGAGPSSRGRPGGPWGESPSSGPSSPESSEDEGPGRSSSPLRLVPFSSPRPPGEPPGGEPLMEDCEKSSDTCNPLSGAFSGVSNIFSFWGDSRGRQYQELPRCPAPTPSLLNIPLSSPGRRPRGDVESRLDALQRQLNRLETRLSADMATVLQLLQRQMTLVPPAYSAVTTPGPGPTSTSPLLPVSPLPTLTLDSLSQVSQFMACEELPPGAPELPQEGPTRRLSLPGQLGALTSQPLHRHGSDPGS

[33] = AUC (0 to infinity) in Wistar rat at 2 mg/kg, iv; format: ADME, organism-based; set-up: dose 2 mg/kg, route intravenous, time infinity; details: plasma; procedure, shortened: as §2
[34] = biological target: Cytochrome P450 2C9 (Homo sapiens, UniProt P11712); test: Inhibition of CYP2C9 (unknown origin); format: ADME; procedure, shortened: as §3
Chain of Cytochrome P450 2C9 (P11712 whole entry): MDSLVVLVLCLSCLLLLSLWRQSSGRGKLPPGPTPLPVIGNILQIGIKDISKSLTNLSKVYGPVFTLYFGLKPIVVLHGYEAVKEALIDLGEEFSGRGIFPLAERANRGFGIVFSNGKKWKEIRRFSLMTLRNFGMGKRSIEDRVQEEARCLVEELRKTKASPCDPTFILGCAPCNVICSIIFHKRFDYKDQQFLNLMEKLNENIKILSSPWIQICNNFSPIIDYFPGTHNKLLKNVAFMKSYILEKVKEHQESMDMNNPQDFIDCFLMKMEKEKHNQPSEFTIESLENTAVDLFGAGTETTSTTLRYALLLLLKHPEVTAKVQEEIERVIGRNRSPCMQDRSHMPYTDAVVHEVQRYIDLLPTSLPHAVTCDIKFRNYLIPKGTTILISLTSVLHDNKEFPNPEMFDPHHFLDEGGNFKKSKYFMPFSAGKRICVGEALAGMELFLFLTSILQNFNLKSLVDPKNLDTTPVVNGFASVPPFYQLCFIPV

[35] = Intrinsic clearance in rat cryopreserved hepatocytes assessed per 10^6 cells at 1 uM up to 120 mins by LC-MS/MS analysis; format: ADME, cell-based, Hepatocyte; details: read-out: CLH
[36] = test system: Pseudomonas aeruginosa; test: Antimicrobial activity against Pseudomonas aeruginosa ARC546 at 100 uM; format: functional, organism-based; procedure, shortened: as §1
[37] = Volume of distribution at steady state in Wistar rat at 2 mg/kg, iv; format: ADME, organism-based; set-up: dose 2 mg/kg, route intravenous; details: in vivo, read-out: Vdss; procedure, shortened: as §2
[38] = test system: Staphylococcus aureus; test: Antimicrobial activity against Staphylococcus aureus ARC517 at 100 uM; format: functional, organism-based; procedure, shortened: as §1
[39] = Cmax in Wistar rat at 10 mg/kg, po; format: ADME, organism-based; set-up: dose 10 mg/kg, route oral; details: in vivo; procedure, shortened: as §2

## Cn1ncc(C(=O)N2CCC(Nc3cc(=O)n(C)c4ccccc34)CC2)c1Cl
[1]
  Activity: inactive
[2]
  Activity: inactive
[3]
  fraction unbound at 18 h, 20 µM: 0.03
[4]
  bioavailability: 100%
[5]
  MIC: 25 µM (≈ 10 µg/mL)
[6]
  Activity: inactive
[7]
  Papp B→A: 23 ×10⁻⁶ cm/s
[8]
  logD: 2
[9]
  MCC at 72 h: > 100 µM
[10]
  INH: > 30 µM
[11]
  half-life: 1.1 h
[12]
  Activity: inactive
[13]
  microsomal CLint at 1 µM: 14 µL/min/mg
[14]
  IC50: 0.14 µM
[15]
  solubility at 24 h: 78 µM (≈ 31.2 µg/mL)
[16]
  IC50: 8 µM
[17]
  INH: > 30 µM
[18]
  Activity: inactive
[19]
  Activity: inactive
[20]
  Activity: inactive
[21]
  half-life: 1.3 h
[22]
  Activity: inactive
[23]
  Activity: inactive
[24]
  AUC(0-inf): 19 µM·h
[25]
  clearance: 24.8 mL/min/kg
[26]
  C0: 5.4 µM
[27]
  INH: > 30 µM
[28]
  Activity: inactive
[29]
  INH: > 30 µM
[30]
  Papp A→B: 4 ×10⁻⁶ cm/s
[31]
  Activity: inactive
[32]
  IC50: > 33 µM
[33]
  AUC(0-inf): 3.4 µM·h
[34]
  INH: > 30 µM
[35]
  hepatocyte CLint at 1 µM: 8 µL/min/1e6 cells
[36]
  Activity: inactive
[37]
  Vd: 1.2 L/kg
[38]
  Activity: inactive
[39]
  Cmax: 7 µM

— ChEMBL document CHEMBL3286182, “4-aminoquinolone piperidine amides: noncovalent inhibitors of DprE1 with long residence time and potent antimycobacterial activity” (J Med Chem, 2014)
